Laboratory results published in ChEMBL document CHEMBL4257457, “N-Heterocyclic borneol derivatives as inhibitors of Marburg virus glycoprotein-mediated VSIV pseudotype entry” (Medchemcomm, 2017).

Columns and labels:
[1] = Selectivity ratio of IC50 for Marburg virus envelope glycoprotein-mediated cell entry in rVSIV-deltaG-MarV-GP pseuotype virus infected HEK293 cells to IC50 for Vesicular stomatitis Indiana virus envelope glycoprotein-mediated cell entry in rVSIV-deltaG-G pseudotype virus infected HEK293 cells
Outline: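 Specificity coefficient is IC50 for rVSIV-ΔG-MarV-GP divided by IC50 for rVSIV-ΔG-G. Each IC50 came from HEK293 cells infected with that pseudotype (same VSIV capsid, different glycoprotein) with or without compound, at low-toxicity concentrations. Transduced luciferase was measured 24 h post-infection.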

HEK293 = assay: Cytotoxicity against HEK293 cells assessed as reduction in cell viability after 48 hrs by MTT assay; format: cell-based; settings: human, hek293, 48 h
Outline: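 HEK293 target cells were exposed to the compounds and viability was read by MTT assay.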

[2] = Selectivity index, ratio of CC50 for HEK293 cells to IC50 for Marburg virus envelope glycoprotein-mediated cell entry in rVSIV-deltaG-MarV-GP pseuotype virus infected HEK293 cells; format: toxicity; settings: human, read-out: Ratio CC50/IC50
Outline: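 Selectivity index is CC50 divided by IC50 against the MARV-GP pseudotype. CC50 came from an MTT assay on HEK293 cells. For IC50, HEK293 cells were infected with rVSIV-ΔG-MarV-GP with or without compound, across a low-toxicity concentration range chosen from CC50. The luciferase signal was read 24 h post-infection.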

SMILES | Ratio IC50 [1] | CC50 (HEK293) [µM] | selectivity ratio [2]
CC1(C)[C@H]2CC[C@]1(C)[C@H](OC(=O)CN1CCCCC1)C2 | 1 | 321 | 4
CCN1CCN(CCC(=O)O[C@@H]2C[C@@H]3CC[C@@]2(C)C3(C)C)CC1 | 11 | 474 | 47
CC1(C)[C@H]2CC[C@]1(C)[C@H](OC(=O)CCN1CCNCC1)C2 | 10 | 207 | 21
COc1ccc(CCN(C)CCCC(C#N)(c2ccc(OC)c(OC)c2)C(C)C)cc1OC (configuration not stated) |  | 280 | 
CC1CCN(CC(=O)O[C@@H]2C[C@@H]3CC[C@@]2(C)C3(C)C)CC1 | 3 | 240 | 9
CN1CCN(CC(=O)O[C@@H]2C[C@@H]3CC[C@@]2(C)C3(C)C)CC1 | 4 | 637 | 14
CC1(C)[C@H]2CC[C@]1(C)[C@H](OC(=O)CCN1CCCC1)C2 | 2 | 684 | 59
CCN1CCN(CC(=O)O[C@@H]2C[C@@H]3CC[C@@]2(C)C3(C)C)CC1 | 15 | 859 | 29
CN1CCN(CCC(=O)O[C@@H]2C[C@@H]3CC[C@@]2(C)C3(C)C)CC1 | 16 | 421 | 20
CCCCN(CCCC)CC(=O)O[C@@H]1C[C@@H]2CC[C@@]1(C)C2(C)C | 2 | 73 | 6
CC1(C)[C@H]2CC[C@]1(C)[C@H](OC(=O)CN1CCNCC1)C2 | 3 | 361 | 18
CC1(C)[C@H]2CC[C@]1(C)[C@H](O)C2 [(-)-BORNEOL] | > 3 | > 3000 | > 14
CCCCN(CCCC)CCC(=O)O[C@@H]1C[C@@H]2CC[C@@]1(C)C2(C)C | 8 | 86 | 15
CC1(C)[C@H]2CC[C@]1(C)[C@H](OC(=O)CCN1CCCCC1)C2 | 14 | 302 | 35
CC1(C)[C@H]2CC[C@]1(C)[C@H](OC(=O)CCN1CCOCC1)C2 | 3 | 406 | 5
CC1(C)[C@H]2CC[C@]1(C)[C@H](OC(=O)CN1CCCC1)C2 | 5 | 480 | 9
CC1(C)[C@H]2CC[C@]1(C)[C@H](OC(=O)CN1CCOCC1)C2 | 1 | 1280 | 5
CC1CCN(CCC(=O)O[C@@H]2C[C@@H]3CC[C@@]2(C)C3(C)C)CC1 | 34 | 215 | 60
